Test results: ChEMBL document CHEMBL1123481, “Structure-activity relationships of (arylalkyl)imidazole anticonvulsants: comparison of the (fluorenylalkyl)imidazoles with nafimidone and denzimol” (J Med Chem, 1986)

Assays:
Mus musculus [1] = test: Effective dose in mice by pentylenetetrazole assay (administered subcutaneously); format: functional; details: sc
Outline: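 Test compound was given orally to mice. At its previously determined time of peak effect, pentylenetetrazole (110 mg/kg in water, 10 mL/kg) was injected sc into the neck skin fold. Mice were watched for 15 min for presence or absence of a clonic seizure. Where protection was bell-shaped, the value is the dose giving maximum protection.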

Mus musculus [2] = organism: Mus musculus; test: Compound was tested for time to peak anticonvulsant effect (TPE); format: functional
Outline: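 Time to peak effect after oral dosing in 5% acacia/water was estimated by testing mice at 0.5, 1, 2, 3 and 4 h posttreatment in the MES and horizontal screen tests.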

Mus musculus [3] = organism: Mus musculus; test: Potentiation of hexobarbital-induced sleeping time in mice; format: functional
Outline: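 Groups of 10 fasted mice received compound orally at 10 mg/kg in 5% acacia/water (10 mL/kg). At the compound's time of peak effect they were given hexobarbital 100 mg/kg ip, solubilized with stoichiometric NaOH. Sleeping time, measured as loss of righting reflex, was recorded to the nearest minute. Values are mean ± SEM.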

[4] = Compound was tested for its toxicity in rat; format: organism-based; details: in vivo
Outline: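 Female Fischer 344 rats were fasted and given a single oral gavage dose, four dose levels per compound, as a suspension in 10% aqueous acacia. Mortality was scored and the median lethal dose (LD50) was derived.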

Mus musculus [5] = test: Effective dose in mice by horizontal screen assay (administered orally); format: functional; details: po
Outline: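 Fasted, pre-trained male CF1 mice (20–25 g) were dosed orally across a range of doses, given as a suspension in 5% acacia/water. Each mouse was placed on a 13 cm square wire screen, and the screen was rotated 180°. The score was return to the top within 1 min. Time of peak effect was scanned at 0.5–4 h. Each compound was then retested at that time with at least 4 doses and 12 mice per dose.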

[6] = Compound was tested for its toxicity in rat; Ca 4550; format: organism-based; details: in vivo

In the case of O=C(Cn1ccnc1)c1ccc2c(c1)Cc1ccccc1-2, the ED50 (Mus musculus [1]) is reported as over 200 mg/kg, the TPE (Mus musculus [2]) is reported as 3 h and the ST (Mus musculus [3]) is reported as 73.7 min. The LD50 [4] was 504 mg/kg, the ED50 (Mus musculus [5]) was over 1000 mg/kg and the LD50 [6] was 4550 mg/kg.
